Consider 9 compounds from ChEMBL document CHEMBL1629467, “Design and synthesis of novel tetrahydro-2H-Pyrano[3,2-c]pyridazin-3(6H)-one derivatives as potential anticancer agents” (Eur J Med Chem, 2010).

One experiment has as its system HCT-116. Nature of the experiment: Growth inhibition of human HCT116 cells after 48 hrs by sulforhodamine B assay. The format is functional, cell-based. The note with it: HCT-116, 48 h. An outline of the steps:
(§1)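 Cells were grown in RPMI-1640 with 10% FBS, penicillin, streptomycin and amphotericin B at 37 °C in 5% CO2, then treated for 48 h in triplicate wells. They were fixed with cold 50% TCA for 1 h at 4 °C, stained with 0.4% SRB in 1% acetic acid for 10 min at RT, and dissolved in 10 mM Tris (pH 10.5) before reading A570. Percent inhibition was calculated against untreated cells after blank subtraction. IC50 is the concentration giving a 50% reduction in net protein increase, reported as mean ± SEM from ≥3 independent runs.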
In general terms: Sulforhodamine B stains cellular protein and so reports cell mass.
Take `CO[C@@H]1CC=C2NN(c3cc(F)cc(Cl)c3)C(=O)C[C@]2(c2ccccc2)O1`: the 50% inhibitory concentration (IC50) (commonly the concentration that gives 50% inhibition) was found to be 16.2 µM.

On to `CO[C@@H]1CC=C2NN(c3ccc(C)cc3)C(=O)C[C@]2(C)O1`, for which the IC50 turned out to be 28.7 µM. This IC50 lies about 1.8-fold higher than the previous one.

`CO[C@@H]1CC=C2NN(c3cncnc3)C(=O)C[C@]2(c2ccccc2)O1` showed a 50% inhibitory concentration (IC50) of 9.13 µM. Compared with the last compound, the IC50 is about 3.1-fold lower.

The compound `CO[C@@H]1CC=C2NN(c3ccc(C)cc3)C(=O)C[C@]2(c2ccccc2)O1` displayed an IC50 of 10.5 µM.

`CO[C@@H]1CC=C2NN(c3cccnc3)C(=O)C[C@]2(C)O1`: the IC50 is 17.1 µM.

On to `CO[C@@H]1CC=C2NN(c3ccc(Cl)cc3)C(=O)C[C@]2(C)O1`, for which it took 35.7 µM to reach half-maximal inhibition (IC50).

In the case of `CO[C@@H]1CC=C2NN(c3cc(Cl)cc(Cl)c3)C(=O)C[C@]2(C)O1`, the half-maximal inhibitory concentration (IC50) is 19.4 µM.

`COc1cc(OC)cc(N2NC3=CC[C@@H](OC)O[C@@]3(c3ccccc3)CC2=O)c1`: the IC50 is 18.1 µM.

For the compound `CO[C@@H]1CC=C2NN(c3ccc(C)cc3)C(=O)C[C@]2(c2ccncc2)O1`, the IC50 turned out to be 7.4 µM. Compared with the last compound, the IC50 is about 2.4-fold lower.

The subject of the next experiment is SK-N-SH. Nature of the experiment: Growth inhibition of human SK-N-SH cells after 48 hrs by sulforhodamine B assay. The format is functional, cell-based.
Details: not given
An outline of the steps: as §1
As to `CO[C@@H]1CC=C2NN(c3cc(F)cc(Cl)c3)C(=O)C[C@]2(c2ccccc2)O1`, half-maximal inhibition (IC50) was put at 17.4 µM.

`CO[C@@H]1CC=C2NN(c3ccc(C)cc3)C(=O)C[C@]2(C)O1` yielded an IC50 of 25.3 µM.

`CO[C@@H]1CC=C2NN(c3cncnc3)C(=O)C[C@]2(c2ccccc2)O1` yielded an IC50 of 8.2 µM.

The compound `CO[C@@H]1CC=C2NN(c3ccc(C)cc3)C(=O)C[C@]2(c2ccccc2)O1` displayed an IC50 of 11.1 µM.

As for `CO[C@@H]1CC=C2NN(c3cccnc3)C(=O)C[C@]2(C)O1`, the IC50 stood at 19 µM.

Take `CO[C@@H]1CC=C2NN(c3ccc(Cl)cc3)C(=O)C[C@]2(C)O1`: it took 31.7 µM to reach half-maximal inhibition (IC50).

Take `CO[C@@H]1CC=C2NN(c3cc(Cl)cc(Cl)c3)C(=O)C[C@]2(C)O1`: it took 20.2 µM to reach half-maximal inhibition (IC50).

In the case of `COc1cc(OC)cc(N2NC3=CC[C@@H](OC)O[C@@]3(c3ccccc3)CC2=O)c1`, 19.5 µM corresponded to half-maximal inhibition (IC50).

For `CO[C@@H]1CC=C2NN(c3ccc(C)cc3)C(=O)C[C@]2(c2ccncc2)O1`, the IC50 was found to be 8.1 µM.

The next experiment relates to SK-BR-3. Nature of the experiment: Growth inhibition of human SK-BR-3 cells after 48 hrs by sulforhodamine B assay. It is filed as functional, cell-based. The note with it: SK-BR-3, 48 h. An outline of the steps: as §1
The compound `CO[C@@H]1CC=C2NN(c3cc(F)cc(Cl)c3)C(=O)C[C@]2(c2ccccc2)O1` registered a 50% inhibitory concentration (IC50) of 17.6 µM.

Turning to `CO[C@@H]1CC=C2NN(c3ccc(C)cc3)C(=O)C[C@]2(C)O1`, the IC50 was 29.7 µM.

In turn, `CO[C@@H]1CC=C2NN(c3cncnc3)C(=O)C[C@]2(c2ccccc2)O1` registered an IC50 of 5.3 µM. Against the preceding compound, the IC50 is about 5.6-fold lower.

With `CO[C@@H]1CC=C2NN(c3ccc(C)cc3)C(=O)C[C@]2(c2ccccc2)O1`, it took 9.2 µM to reach half-maximal inhibition (IC50).

In turn, `CO[C@@H]1CC=C2NN(c3cccnc3)C(=O)C[C@]2(C)O1` yielded an IC50 of 15.2 µM.

On to `CO[C@@H]1CC=C2NN(c3ccc(Cl)cc3)C(=O)C[C@]2(C)O1`, for which 28.7 µM corresponded to half-maximal inhibition (IC50).

`CO[C@@H]1CC=C2NN(c3cc(Cl)cc(Cl)c3)C(=O)C[C@]2(C)O1` showed an IC50 of 18.8 µM. Against the preceding compound, the IC50 is about 1.5-fold lower.

`COc1cc(OC)cc(N2NC3=CC[C@@H](OC)O[C@@]3(c3ccccc3)CC2=O)c1`: the IC50 was 1.2 µM. This IC50 lies about 16-fold lower than the previous one.

`CO[C@@H]1CC=C2NN(c3ccc(C)cc3)C(=O)C[C@]2(c2ccncc2)O1` came in with an IC50 of 6.2 µM.

A further experiment concerns DU-145. Nature of the experiment: Growth inhibition of human DU145 cells after 48 hrs by sulforhodamine B assay. It is filed as functional, cell-based. The note with it: DU-145, 48 h. The essentials: as §1
Compound `CO[C@@H]1CC=C2NN(c3cc(F)cc(Cl)c3)C(=O)C[C@]2(c2ccccc2)O1` yielded a half-inhibitory concentration (IC50) of 16.1 µM.

Take `CO[C@@H]1CC=C2NN(c3ccc(C)cc3)C(=O)C[C@]2(C)O1`: the IC50 is 23.2 µM. This IC50 and that of the compound before are within 1.5-fold of each other.

Turning to `CO[C@@H]1CC=C2NN(c3cncnc3)C(=O)C[C@]2(c2ccccc2)O1`, half-maximal inhibition (IC50) required 7.33 µM.

Compound `CO[C@@H]1CC=C2NN(c3ccc(C)cc3)C(=O)C[C@]2(c2ccccc2)O1` registered an IC50 of 11.2 µM.

`CO[C@@H]1CC=C2NN(c3cccnc3)C(=O)C[C@]2(C)O1` displayed an IC50 of 16.4 µM.

For `CO[C@@H]1CC=C2NN(c3ccc(Cl)cc3)C(=O)C[C@]2(C)O1`, half-maximal inhibition (IC50) was put at 24.2 µM.

`CO[C@@H]1CC=C2NN(c3cc(Cl)cc(Cl)c3)C(=O)C[C@]2(C)O1`: the IC50 came to 21.3 µM.

Compound `COc1cc(OC)cc(N2NC3=CC[C@@H](OC)O[C@@]3(c3ccccc3)CC2=O)c1` showed a half-maximal inhibitory concentration (IC50) of 18.3 µM. The IC50 values of the last two compounds are within 1.5-fold of each other.

The compound `CO[C@@H]1CC=C2NN(c3ccc(C)cc3)C(=O)C[C@]2(c2ccncc2)O1` had an IC50 of 7.1 µM.

A further experiment deals with A549. Nature of the experiment: Growth inhibition of human A549 cells after 48 hrs by sulforhodamine B assay. The format is functional, cell-based. The note with it: A549, 48 h. An outline of the steps: as §1
`CO[C@@H]1CC=C2NN(c3cc(F)cc(Cl)c3)C(=O)C[C@]2(c2ccccc2)O1` had an IC50 of 14.1 µM. This lies in the double-digit micromolar range.

As for `CO[C@@H]1CC=C2NN(c3ccc(C)cc3)C(=O)C[C@]2(C)O1`, the IC50 was 21.5 µM.

Turning to `CO[C@@H]1CC=C2NN(c3cncnc3)C(=O)C[C@]2(c2ccccc2)O1`, the IC50 worked out at 5.2 µM. Compared with the last compound, the IC50 is about 4.1-fold lower.

In turn, `CO[C@@H]1CC=C2NN(c3ccc(C)cc3)C(=O)C[C@]2(c2ccccc2)O1` registered an IC50 of 8.11 µM.

`CO[C@@H]1CC=C2NN(c3cccnc3)C(=O)C[C@]2(C)O1`: the IC50 worked out at 14.3 µM. Compared with the last compound, the IC50 is about 1.8-fold higher.

The compound `CO[C@@H]1CC=C2NN(c3ccc(Cl)cc3)C(=O)C[C@]2(C)O1` registered an IC50 of 25.5 µM. Compared with the last compound, the IC50 is about 1.8-fold higher.

With `CO[C@@H]1CC=C2NN(c3cc(Cl)cc(Cl)c3)C(=O)C[C@]2(C)O1`, the IC50 is 17.5 µM.

The compound `COc1cc(OC)cc(N2NC3=CC[C@@H](OC)O[C@@]3(c3ccccc3)CC2=O)c1` came in with an IC50 of 17.2 µM.

`CO[C@@H]1CC=C2NN(c3ccc(C)cc3)C(=O)C[C@]2(c2ccncc2)O1` returned an IC50 of 5.9 µM. This IC50 is about 2.9-fold lower than that of the compound before.
